Experimental data published in ChEMBL document CHEMBL1121524, “Studies of hypolipidemic agents. 1. Synthesis and hypolipidemic activities of alkoxycinnamic acid derivatives” (1980).

Columns and labels:
Rattus norvegicus [1] = assay: In vivo hypolipidemic activity, expressed as percent decrease in serum cholesterol in rat, at dosage of 20 mg for 7 days.; type: functional
In short: (§1)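 Male Sprague-Dawley rats, 4 weeks old, kept on CE-2 chow for at least 1 week, then grouped (generally five per group). Compound was mixed into CE-2 powder and fed ad libitum for the stated period; controls received plain CE-2 powder. Diet level is given as mg/100 g (mg%), about equal to mg/kg/day. Total serum cholesterol was measured by the Zak et al. method and reported as percent depression versus control group mean. Significance was p < 0.05.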

Rattus norvegicus [2] = assay: In vivo hypolipidemic activity, expressed as percent decrease in serum triglyceride in rat, at dosage of 20 mg for 7 days.
Rattus norvegicus [3] = organism: Rattus norvegicus; assay: Hypolipidemic activity expressed as percentage decrease in triglyceride in rat, at dosage of 50 mg for 7 days; type: functional
In short: as §1, with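 “triglyceride” for “cholesterol”, “Ryan and Rasho” for “Zak et al.”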

Rattus norvegicus [4] = organism: Rattus norvegicus; assay: Tested for the hypolipidemic activity, expressed as percent decrease in serum cholesterol in rat, at dosage of 50 mg for 7 days; type: functional; in short: as §1
Rattus norvegicus [5] = organism: Rattus norvegicus; assay: Tested for the hypolipidemic activity, expressed as percent decrease in Triglyceride in rat, at dosage of 100 mg for 6 days by Ryan and Rasho method; type: functional
In short: as §1, with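 “triglyceride” for “cholesterol”, “Ryan and Rasho” for “Zak et al.”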

Rattus norvegicus [6] = organism: Rattus norvegicus; assay: Tested for the hypolipidemic activity, expressed as percent decrease in serum cholesterol in rat, at dosage of 100 mg for 6 days by Zak et al method; type: functional; in short: as §1
Rattus norvegicus [7] = organism: Rattus norvegicus; assay: Tested for the hypolipidemic activity, expressed as percent decrease in Triglyceride in rat, at dosage of 100 mg for 3 days by Ryan and Rasho method; type: functional
In short: as §1, with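 “triglyceride” for “cholesterol”, “Ryan and Rasho” for “Zak et al.”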

Rattus norvegicus [8] = organism: Rattus norvegicus; assay: Tested for the hypolipidemic activity, expressed as percent decrease in serum cholesterol in rat, at dosage of 100 mg for 3 days by Zak et al method; type: functional; in short: as §1
Rattus norvegicus [9] = assay: In vivo hypolipidemic activity, expressed as percent decrease in Triglyceride in rat, at dosage of 100 mg for 7 days.; type: functional
In short: as §1, with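 “triglyceride” for “cholesterol”, “Ryan and Rasho” for “Zak et al.”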

Rattus norvegicus [10] = organism: Rattus norvegicus; assay: Hypolipidemic activity, expressed as percent decrease in serum cholesterol in rat, at dosage of 100 mg for 7 days by Zak et al method; type: functional; in short: as §1
Rattus norvegicus [11] = organism: Rattus norvegicus; assay: tested for the hypolipidemic activity, expressed as percent decrease in serum cholesterol in rat, at dosage of 10 mg for 7 days by Zak et al method; type: functional; in short: as §1
Rattus norvegicus [12] = organism: Rattus norvegicus; assay: tested for the hypolipidemic activity, expressed as percent decrease in serum cholesterol in rat, at dosage of 50 mg for 3 days by Zak et al method; type: functional; in short: as §1
Rattus norvegicus [13] = organism: Rattus norvegicus; assay: tested for the hypolipidemic activity, expressed as percent decrease in Triglyceride in rat, at dosage of 50 mg for 3 days by Ryan and Rasho method; type: functional
In short: as §1, with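 “triglyceride” for “cholesterol”, “Ryan and Rasho” for “Zak et al.”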

Rattus norvegicus [14] = organism: Rattus norvegicus; assay: tested for the hypolipidemic activity, expressed as percent decrease in Triglyceride in rat, at dosage of 10 mg for 7 days by Ryan and Rasho method; type: functional
In short: as §1, with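 “triglyceride” for “cholesterol”, “Ryan and Rasho” for “Zak et al.”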

Rattus norvegicus [15] = organism: Rattus norvegicus; assay: Tested for the hypolipidemic activity, expressed as percent decrease in Triglyceride in rat, at dosage of mg for 7 days by Ryan and Rasho method; type: functional
In short: as §1, with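 “triglyceride” for “cholesterol”, “Ryan and Rasho” for “Zak et al.”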

Rattus norvegicus [16] = organism: Rattus norvegicus; assay: Tested for the hypolipidemic activity, expressed as percent decrease in Triglyceride in rat, at dosage of 102 mg for 7 days by Ryan and Rasho method; type: functional
In short: as §1, with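 “triglyceride” for “cholesterol”, “Ryan and Rasho” for “Zak et al.”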

Rattus norvegicus [17] = organism: Rattus norvegicus; assay: Tested for the hypolipidemic activity, expressed as percent decrease in serum cholesterol in rat, at dosage of 102 mg for 7 days by Zak et al method; type: functional; in short: as §1

SMILES	Decrease (Rattus norvegicus [1]) [%]	Decrease (Rattus norvegicus [2]) [%]	Decrease (Rattus norvegicus [3]) [%]	Decrease (Rattus norvegicus [4]) [%]	Decrease (Rattus norvegicus [7]) [%]	Decrease (Rattus norvegicus [8]) [%]	also measured
O=C(/C=C/c1ccc(Oc2ccccc2)cc1)OCCCl	18	21	–	–	–	–	–
CCCCCCCCCCCCCCCCOc1ccc(/C=C(\C)C(=O)O)cc1	9	1	25	17	–	–	–
COc1ccc(/C=C/C(=O)OCC(O)CO)cc1 (stereo not given)	–	–	–	–	–	–	Decrease (Rattus norvegicus [5]): 31%; Decrease (Rattus norvegicus [6]): 4%
CCCCCCCCCCCCCCCCOc1ccc(/C=C(\C)C(=O)OCCCCl)cc1	–	–	–	–	25	17	–
CCOC(=O)C(C)(C)Oc1ccc(Cl)cc1 [CLOFIBRATE]	–	–	35	14	–	–	Decrease (Rattus norvegicus [9]): 41%; Decrease (Rattus norvegicus [10]): 22%
C=C(C)C(=O)OCCOC(=O)/C(C)=C/c1ccc(OCCCCCCCCCCCCCCCC)cc1	13	12	–	–	–	–	Decrease (Rattus norvegicus [11]): 3%; Decrease (Rattus norvegicus [9]): 62%; Decrease (Rattus norvegicus [12]): 25%; Decrease (Rattus norvegicus [10]): 35%; Decrease (Rattus norvegicus [13]): 27%; Decrease (Rattus norvegicus [14]): 10%
C=C(C)C(=O)OCCOC(=O)/C=C/c1ccc(OCCCCCCCCCCCCCCCC)cc1	16	38	42	13	–	–	Decrease (Rattus norvegicus [11]): 5%; Decrease (Rattus norvegicus [9]): 65%; Decrease (Rattus norvegicus [10]): 27%; Decrease (Rattus norvegicus [14]): 15%
CCCCCCCCCCCCOc1ccc(/C=C(\C)C(=O)OCC(COC(=O)/C(C)=C/c2ccc(OCCCCCCCCCCCC)cc2)OC(=O)/C(C)=C/c2ccc(OCCCCCCCCCCCC)cc2)cc1 (stereo not given)	–	–	–	2	–	–	Decrease (Rattus norvegicus [15]): 28%
CCCCCCCCCCCCCCCCOc1ccc(/C=C/C(=O)OCC(O)CO)cc1 (stereo not given)	9	8	17	19	–	–	Decrease (Rattus norvegicus [11]): -4%; Decrease (Rattus norvegicus [9]): 62%; Decrease (Rattus norvegicus [10]): 26%; Decrease (Rattus norvegicus [14]): 11%
CCCCCCCCCCCCCCCCOc1ccc(/C=C(\C)C(=O)OCCCO)cc1	–	–	–	–	43	6	–
CCCCCCCCCCCCCCCCOc1ccc(/C=C(\C)C(=O)OCCS(=O)(=O)[O-])cc1.[Na+]	–	–	–	–	36	8	–
CCCCCCCCCCCCCCCC(=O)OCC(COC(=O)/C(C)=C/c1ccc(OCCCCCCCCCCCCCC)cc1)OC(=O)CCCCCCCCCCCCCCC (stereo not given)	–	–	–	–	–	–	Decrease (Rattus norvegicus [16]): 5%; Decrease (Rattus norvegicus [17]): 18%
CCCCCCCCCCCCCCOc1ccc(/C=C(\C)C(=O)O)cc1	12	38	26	17	–	–	Decrease (Rattus norvegicus [9]): 45%; Decrease (Rattus norvegicus [10]): 16%
CCCCCCCCCCCCCCCCOc1ccc(/C=C(\C)C(=O)OCCCl)cc1	20	5	–	–	48	24	Decrease (Rattus norvegicus [12]): 20%; Decrease (Rattus norvegicus [13]): 26%
CCCCCCCCCCCCCCCCOc1ccc(/C=C/C(=O)OCCCCl)cc1	1	38	48	5	–	–	Decrease (Rattus norvegicus [9]): 44%; Decrease (Rattus norvegicus [10]): 22%
C=C(C)C(=O)OCCOC(=O)/C=C/c1ccc(Oc2ccccc2)cc1	–	–	–	–	-15	14	–
O=C(/C=C/c1ccccc1)OCC(O)CO (stereo not given)	–	–	–	–	–	–	Decrease (Rattus norvegicus [5]): 16%; Decrease (Rattus norvegicus [6]): 6%
CCCCCCCCCCCCCCCCOc1ccc(/C=C/C(=O)OCCOC(=O)/C=C/c2ccc(OCCCCCCCCCCCCCCCC)cc2)cc1	–	–	–	–	-4	9	–
CCCCOc1ccc(/C=C/C(=O)OCCN2CCOCC2)cc1.Cl	–	–	–	–	-32	-9	–
CCCCCCCCCCCCCCOc1ccc(/C=C(\C)C(=O)OCCC(=O)OC)cc1	-1	7	37	30	–	–	–
C/C(=C\c1ccc(Oc2ccccc2)cc1)C(=O)O	8	15	–	–	–	–	–
CCCCCCCCCCCCCCCCOc1ccc(/C=C/C(=O)OCCCOC(=O)/C=C/c2ccc(OCCCCCCCCCCCCCCCC)cc2)cc1	–	–	–	–	-2	8	–
